Laboratory results as given in ChEMBL document CHEMBL4622976, “Development of pH/Glutathione-Responsive Theranostic Agents Activated by Glutathione S-Transferase π for Human Colon Cancer” (J Med Chem, 2020).
Calls of active or inactive are those of the source. The calls are words filed in the database; no cut-off is given here.

Columns and labels:
[1] = Drug uptake in lysosome of human HT-29 cells at 1 uM incubated for 60 mins by Lyso-tracker based confocal fluorescence microscopy; assay type: ADME, subcellular; details: ht-29, 1 h
Outline: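 HT29 and CCD841 cells were seeded at 2×10^5 in glass-bottom dishes. They were co-incubated in DMEM with compound (1 µM) and LysoTracker Red DND-99 (1 µM). Confocal imaging used a 40× water objective. Compound channel: 405 nm laser, 480–530 nm filter. LysoTracker channel: 561 nm laser, 580–630 nm filter.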

[2] = Drug metabolism assessed as GSTpi (unknown origin) mediated compound fluorescence activation at 1 uM in presence of 1 mM Zn2+ by HPLC analysis; assay type: ADME; details: human
Outline: (§1)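 Selectivity test: compound (1 µM) with catalytic GSTπ and each analyte in water with 1% (v/v) DMSO at pH 4.0, 37 °C for 0.5 h. Analytes were cations at 1 mM; amino acids, vitamin C, Na2S and GSH at 100 µM. Readout was fluorescence emission spectra (excitation 440 nm, recorded 450–650 nm).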

[3] = Toxicity in ICR mouse assessed as induction of animal death at 240 to 585.9 mg/kg, ip measured after 1 hr; assay type: organism-based; details: in vivo
Outline: (§2)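 Female ICR mice, randomised, n = 10 per group. Single intraperitoneal dose of 240.0, 300.0, 375.0, 468.8 or 585.9 mg/kg, or vehicle. Deaths recorded at 1 h, 4 h, days 1–4 and days 5–14. Body weight, drinking, eating and activity observed over 14 days. Survival percentage taken on day 14; LD50 derived from the dose–mortality data.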

HT-29 [4] = experiment: Induction of apoptosis in human HT-29 cells at 1 uM incubated for 72 hrs by FITC-AnnexinV/PI staining based flow cytometry relative to control; assay type: functional
Outline: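 HT29 cells were cultured 12 h, then exposed to compound (0.4, 1.0, 2.5 µM) or vehicle for 72 h. Harvested cells were stained with Annexin V and PI, and apoptotic cell percentages measured by flow cytometry. Means ± SD come from three separate experiments.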

[5] = Toxicity in ICR mouse assessed as induction of animal survival rate at 468.8 mg/kg, ip measured after 14 days; assay type: organism-based; details: in vivo; outline: as §2
[6] = Drug metabolism assessed as GSTpi (unknown origin) mediated compound fluorescence activation at 1 uM in presence of 1 mM Cu2+ by HPLC analysis; assay type: ADME; details: human; outline: as §1
[7] = Drug metabolism assessed as GSTpi (unknown origin) mediated compound fluorescence activation at 1 uM in presence of 100 uM cysteine by HPLC analysis; assay type: ADME; details: human; outline: as §1
[8] = Drug metabolism assessed as GSTpi (unknown origin) mediated compound fluorescence activation at 1 uM in presence of 1 mM Al3+ by HPLC analysis; assay type: ADME; details: human; outline: as §1
HT-29 [9] = experiment: Induction of apoptosis in human HT-29 cells assessed as increase in cleaved caspase-3 protein level incubated for 72 hrs by Western blot analysis; assay type: functional, cell-based
Outline: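 HT29 cells (1.5×10^5/mL) were treated for 72 h and lysed. Lysate (0.05 mg/lane) was run on 12% SDS-PAGE and transferred to nitrocellulose. After blocking in 5% non-fat milk, blots were probed for Bax, Bcl-2, cleaved caspase-3, cleaved PARP, LC3, p62 and beclin-1. Levels were normalised to β-actin, and means ± SD taken from three independent assays.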

[10] = Toxicity in ICR mouse assessed as induction of animal survival rate at 300 mg/kg, ip measured after 14 days; assay type: organism-based; details: in vivo; outline: as §2
[11] = Drug metabolism assessed as GSTpi (unknown origin) mediated compound fluorescence activation at 1 uM in presence of 1 mM Na+ by HPLC analysis; assay type: ADME; details: human; outline: as §1
[12] = Toxicity in ip dosed ICR mouse for 14 days; assay type: organism-based; details: in vivo; outline: as §2
[13] = Toxicity in ICR mouse assessed as induction of abnormality in body weight level at 240 mg/kg, ip for 14 days; assay type: organism-based; details: in vivo, 336 h
Outline: (§3)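 Female ICR mice (n = 10 per group) given a single intraperitoneal dose at 240.0, 300.0, 375.0, 468.8 or 585.9 mg/kg, or vehicle. Deaths recorded at 1 h, 4 h and daily through day 14. Body weight, drinking, eating and activity observed for abnormality; LD50 derived from mortality.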

HepG2 = experiment: Antiproliferative activity against human HepG2 cells by MTT assay; assay type: functional, cell-based
Outline: (§4)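 MTT assay. Cells were grown in DMEM/RPMI 1640 with 10% FBS, penicillin and streptomycin at 37 °C under 5% CO2. After a PBS wash, cells got 0.5 mg/mL MTT for 3 h at 37 °C. Formazan was dissolved in DMSO and absorbance read at 570 nm. Inhibition was expressed as a percentage and IC50 calculated. Means ± SD come from three separate experiments.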

[14] = Drug localization in tumor of intra-operative mouse xenografted with human HT-29/Luc cells at 40 mg/kg, iv measured over 7 hrs post dose by fluorescence imaging assay; assay type: ADME, organism-based, Neoplasm; details: in vivo
HT-29 [15] = experiment: Antiproliferative activity against human HT-29 cells by MTT assay; assay type: functional, cell-based; outline: as §4
[16] = Toxicity in BALB/c mouse xenografted with human hT-29 cells assessed as effect on body mass at 20 to 40 mg/kg, ip dosed every day for 21 days; assay type: organism-based; details: in vivo, 504 h
Outline: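 Female BALB/c nude mice, 5-6 weeks old, inoculated subcutaneously with 1×10^6 HT29 cells. At tumor volume 100 mm³, animals randomized to compound or saline, given intraperitoneally every day for 21 days. Body weight recorded every three days; animals euthanized at 20% weight loss. Tumor volume = ½(L×W²) from caliper measurements; tumors excised and weighed at the end.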

HT-29 [17] = experiment: Antitumor activity against human HT-29 cells xenografted in nude BALB/c mouse assessed as reduction in tumor volume at 20 mg/kg, ip dosed every day for 21 days; assay type: functional, organism-based
[18] = Toxicity in ICR mouse assessed as induction of abnormality in eating behavior at 240 mg/kg, ip for 14 days; assay type: organism-based; details: in vivo, 336 h; outline: as §3
[19] = Drug metabolism assessed as GSTpi (unknown origin) mediated 1-(3,4,5-trimethoxyphenyl)-9H-pyrido[3,4-b]indol-3-amine formation at 40 uM in presence of 0.8 mM GSH by HPLC analysis; assay type: ADME; details: human
Outline: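 HPLC measurement of amine release after incubating compound (40 µM) with GSH (0.8 mM) and GSTπ or GSTα at 0.03 µg/ml.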

HT-29 [20] = experiment: Antitumor activity against human HT-29 cells xenografted in nude BALB/c mouse assessed as tumor weight level at 40 mg/kg, ip dosed every day for 21 days (reference value: 1.49 +/- 0.27 g); assay type: functional
[21] = Drug uptake in human CCD-841 cells at 1 uM measured within 10 mins by confocal fluorescence microscopy; assay type: ADME, cell-based
Outline: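 Cells were seeded at 2×10^5 in glass-bottom dishes and allowed to attach. Medium was then replaced with DMEM containing 1 µM compound. Confocal images were taken every minute for 60 min with a 40× water objective, 405 nm laser and 480–530 nm filter. Intracellular fluorescence intensity was quantified.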

[22] = Toxicity in ICR mouse assessed as induction of animal death at 240 to 300 mg/kg, ip measured after 4 days; assay type: organism-based; details: in vivo, 96 h; outline: as §2
[23] = Drug metabolism assessed as GSTpi (unknown origin) mediated compound fluorescence activation at 1 uM in presence of 100 uM glycine by HPLC analysis; assay type: ADME; details: human; outline: as §1

COc1cc(-c2nc(NC(=O)OCC3=CCCCC3=O)cc3c2[nH]c2ccccc23)cc(OC)c1OC
Drug uptake [1]: Active
Drug metabolism [2]: Metabolite_Notdetected
Activity [3]: Non-Toxic
Activity (HT-29 [4]): 36.8%
survival at 336 h [5]: 40%
Drug metabolism [6]: Metabolite_Notdetected
Drug metabolism [7]: Metabolite_Notdetected
Drug metabolism [8]: Metabolite_Notdetected
Activity (HT-29 [9]): Dose-dependent effect
survival at 336 h [10]: 100%
Drug metabolism [11]: Metabolite_Notdetected
LD50 at 336 h [12]: 475 mg/kg
Activity [13]: Non-Toxic
IC50 (HepG2): 1570 nM
Drug uptake [14]: Active
IC50 (HT-29 [15]): 920 nM
Activity [16]: Non-Toxic
Activity (HT-29 [17]): Active
Activity [18]: Non-Toxic
Drug metabolism [19]: Metabolite_Detected
Activity (HT-29 [20]): 0.48 g
Drug uptake [21]: Not Active
Activity [22]: Non-Toxic
Drug metabolism [23]: Metabolite_Notdetected
